High-throughput results (PubChem)
The list is not random: actives were taken first. Their share in the collection is about 2.9%.
DDE Tn7 FP inh: inhibitors of Tn7 peptide binding to human fibrin DD(E); P02675; FP displacement of FITC-Tn7 peptide from fibrin DD(E); 0% = median of compound wells per plate; inhibition, % at 8.3 µM; hit rate 0.13% among 370,000; AID 720508;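 active means inhibition above the mean of compounds falling within the control limits plus 3 SD of them, cut at about 14% in these data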
Target sequence (P02675 whole entry, looked up): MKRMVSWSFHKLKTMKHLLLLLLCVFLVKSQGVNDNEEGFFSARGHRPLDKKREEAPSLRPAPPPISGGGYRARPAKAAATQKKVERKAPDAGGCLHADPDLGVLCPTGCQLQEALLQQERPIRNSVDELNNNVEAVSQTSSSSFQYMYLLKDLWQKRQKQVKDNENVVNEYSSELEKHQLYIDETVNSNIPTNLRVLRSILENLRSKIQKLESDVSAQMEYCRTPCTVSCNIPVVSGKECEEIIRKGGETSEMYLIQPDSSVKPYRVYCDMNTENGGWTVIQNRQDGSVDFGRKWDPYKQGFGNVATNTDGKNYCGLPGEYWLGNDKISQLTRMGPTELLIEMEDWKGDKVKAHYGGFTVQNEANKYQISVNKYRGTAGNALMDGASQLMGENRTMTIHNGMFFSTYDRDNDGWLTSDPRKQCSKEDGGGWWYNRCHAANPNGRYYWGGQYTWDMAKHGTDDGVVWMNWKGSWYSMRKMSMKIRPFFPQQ
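System: human fibrin DD(E); quantity: Fibrin-DD(E) at 2 µM final; also added: fluorescent Tn7 probe at 0.1 µM; compound dosing: single nominal test concentration of 8.3 µM per compound; schedule: 10 min preincubation, 3 h with tracer, room temperature; detection: fluorescence polarization of the labelled Tn7 tracer; repeats: one replicate per compound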
Tn6 DDE FP: inhibitors of Tn6 peptide binding to human fibrin DD(E). AID 720509. inhibition, % at 8.3 µM. Fibrin DD(E) TRITC-Tn6 fluorescence polarization displacement. hit rate 0.21% among 370,000;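 active means inhibition above a per-campaign cutoff: mean of compounds within control limits plus 3 SD, cut at about 15% in these data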
KLK7 zymogen act: proKLK7 (human) activation, primary screen | activation, % at 7 µM | hit rate 0.9% among 370,000 | P49862 | purified proKLK7, EDANS-DABCYL substrate fluorescence; 100% is mature enzyme control, 0% vehicle;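 active means activation above the mean of all tested compounds plus 3 SD, computed per campaign excluding outliers beyond control limits, cut at about 13% in these data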
CRFR2-BP ag: CRF-BP/CRF-R2 complex agonism; activation, % at 13.2 µM; AID 588473; HEK293 CRF-R2/CRF-BP, calcium dye fluorescence (FLIPR); percent of saturating CRF peptide response; hit rate 0.46% among 350,000;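 active means activation of at least 50%, plus an integration ratio under a set limit after plate pattern correction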
CRFR2-BP antag: CRF-BP/CRF-R2 complex antagonism; HEK293 CRF-R2/CRF-BP, CRF-induced calcium fluorescence; inhibition, % at 11.8 µM; hit rate 0.59% among 350,000; AID 588475;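 active means inhibition of the ligand-induced calcium signal above about 50% at the single tested concentration, limit read from the data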
NRP1-CendR mod: modulators of CendR peptide binding to human neuropilin-1; hit rate 0.85% among 360,000; inhibition, % at 25 µM; FAM-RPARPAR peptide binding to NRP-1, fluorescence polarization;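 active means inhibition or corrected inhibition above about 18%, plus a signal ratio from 0.5 to 1.5, limit read from the data, passing the limit was not always enough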
A number is an active result; – = inactive; · = no result given.

SMILES	DDE Tn7 FP inh	Tn6 DDE FP	KLK7 zymogen act	CRFR2-BP ag	CRFR2-BP antag	NRP1-CendR mod
COc1ccc(-c2ccc(OC)c(OC)c2OC)c(OC)c1OC	–	–	–	–	–	20
COc1ccc2c(c1)OC[C@H]1[C@H]2N2C(=O)CN(CC3CCCO3)C(=O)[C@@]2(C)[C@H]1c1ccccc1 (stereo partly drawn)	–	–	–	–	–	26
O=C1c2cccc3c(N4CCCCC4)ccc(c23)C(=O)N1c1cccc(O)c1	–	–	–	161.4	–	–
O=C(O)CSCC(=O)Nc1ccc(S(=O)(=O)N2CCCCC2)cc1	–	–	–	–	–	–
O=C(Nc1ccc(F)cc1)c1cc(S(=O)(=O)Nc2ccc(F)cc2)cs1	–	–	–	–	–	26
Cc1nnc(NC(=O)CSc2nnc(CCc3nc4ccccc4[nH]3)n2C)s1	–	–	–	–	–	–
CC(C)(C)OC(=O)NCc1ccc(CNC(=O)c2nc[nH]c2C(=O)N2CCN(C(=O)OC(C)(C)C)CC2)cc1	–	–	–	–	–	27
CCOC(=O)/C(=C/C=C1\Sc2cc(C)c(C)cc2N1CC)C(C)=O	–	–	–	156	–	–
COc1ccc(CNCc2ccncc2)c(OC)c1	–	–	–	–	–	–
CC1CN(c2nc3c(c(=O)[nH]c(=O)n3C)n2Cc2ccccc2F)CC(C)O1 (stereo not drawn)	–	–	–	–	–	–
COc1ccc(NS(=O)(=O)c2ccc(C)c(NC(=O)CN3C(=O)NC4(CCCC4)C3=O)c2)cc1	–	–	–	–	–	30
O=C(c1ccco1)N1CCN(C(=O)c2cc3ccccc3oc2=O)CC1	–	–	–	–	–	–
CNC(=S)NNC(=O)c1ccccc1Br	–	–	–	–	–	–
COC(=O)[C@H](C(C)C)N(CCc1cn(CC2CCCCC2)nn1)S(=O)(=O)c1ccccc1Br	–	–	–	·	·	·
Cc1ccc(NC(=O)OCCCN2C(=O)CCC23CCC(C)CC3)cc1C (stereo not drawn)	–	–	–	·	·	·
O=C(COc1ccccc1)Nc1ccc(-c2ccc(N3CCOCC3)nn2)cc1	–	–	–	–	–	22
COCC(=O)OC1CCn2c1nc1c2C(=O)C(C)=C(NC(C)=O)C1=O (stereo not drawn)	–	–	–	–	–	44.9
CCCCCSc1nc(C)c(CC(=O)O)c(=O)[nH]1	–	–	–	–	–	20
Cc1ccc(NC(=O)c2ccccc2NS(=O)(=O)c2ccc(Cl)s2)cc1S(=O)(=O)N1CCOCC1	–	–	–	–	87.3	–
Cn1c(SCC(=O)N/N=C/c2cc([N+](=O)[O-])ccc2O)nnc1-c1ccccc1	–	–	–	62.5	–	–
Cc1ccc(CN2CCN(CC(=O)NCCCN3CCN(c4ccc(F)cc4)CC3)C2=O)cc1	–	–	–	–	–	–
CCCC[C@H]1C2CC(OC(=O)Nc3cc(C)cc(C)c3)C(C2)[C@H]2CCCCN21 (stereo partly drawn)	–	–	–	·	·	·
O=C(Nc1cccc([N+](=O)[O-])c1)C1C2CC/C=C\CCC21 (stereo not drawn)	–	–	–	–	–	41.1
CC(C)N(C(C)C)S(=O)(=O)c1ccc(N2CCc3ccccc3C2)nc1	–	–	–	–	–	30
CCN(c1ccc(NS(=O)(=O)c2cc(Cl)ccc2Cl)cc1)C(C)C	–	–	–	–	55	–
Cc1ccc(C(=O)N/C(=C\c2ccccc2)C(=O)NCCCn2ccnc2)cc1	–	–	–	–	–	23
Fc1ccc(NC(=S)NNc2ncc(C(F)(F)F)cc2Cl)c(F)c1	–	–	–	55.7	–	–
CC1(C)CC(=O)C2=C(C1)OC(/N=C/N1CCCC1)=C(C#N)C2c1ccccc1 (stereo not drawn)	–	–	–	–	103	–
O=C(c1ccc(S(=O)(=O)Nc2ccccc2Cl)cc1)N1CCOCC1	–	–	–	–	–	26
CN1CC=C(c2ccccc2)N(c2ccc(Cl)cc2)C1=O	–	–	–	·	·	·
